Reference: ChEMBL document CHEMBL1649070, “Virtual screening identification of nonfolate compounds, including a CNS drug, as antiparasitic agents inhibiting pteridine reductase” (J Med Chem, 2011)
Values after ≈ are worked out from the molar mass of the structure shown. Active and inactive are the calls of the source. The calls are words filed in the database; no cut-off is given here.

How the values were obtained:
[1] = target: T1, Pteridine reductase 1 (Leishmania major) (UniProt Q01782); settings: at 500 µM
T1 sequence (whole entry): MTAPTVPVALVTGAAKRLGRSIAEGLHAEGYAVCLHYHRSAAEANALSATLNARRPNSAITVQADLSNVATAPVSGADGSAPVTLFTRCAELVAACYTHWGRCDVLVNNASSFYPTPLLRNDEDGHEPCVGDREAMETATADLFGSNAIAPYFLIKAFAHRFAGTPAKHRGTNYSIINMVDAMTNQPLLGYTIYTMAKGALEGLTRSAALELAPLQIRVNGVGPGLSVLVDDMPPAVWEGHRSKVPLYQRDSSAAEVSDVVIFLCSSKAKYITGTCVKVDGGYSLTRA

[2] = Solubility of the compound at pH 7.4; type: physicochemical; settings: buffer
[3] = Lipophilicity, log D of the compound in octanol buffer at pH 7.4; type: physicochemical
[4] = target: T1, Pteridine reductase 1 (Leishmania major); test: Inhibition of Leishmania major PTR1 at 5 uM
Summary of the method: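 Compounds dissolved in DMSO and screened at a single 5 μM concentration; DMSO kept below 1%. Measurements run in triplicate.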

Leishmania mexicana [5] = test: Antileishmanial activity against Leishmania mexicana MHOM/BZ/84/BEL46 assessed as growth at 50 ug/ml by Alamar blue assay; type: functional
Summary of the method: (§1)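 Promastigotes grown in SDM-79, pH 7.3, with 15% heat-inactivated FCS at 28 C in 5% CO2, then seeded at 1 × 10^6 parasites/mL. Each compound tested alone at 50 μg/mL in duplicate as a control for the combination experiments; DMSO below 1% final. After 72 h at 28 C, Alamar Blue added for 4 h; fluorescence read at ex 530 / em 590 nm. Growth expressed as percentage of untreated cultures.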

Leishmania major [6] = test: Antileishmanial activity against Leishmania major MHOM/SU/73/5-ASKH assessed as growth at 50 ug/ml by Alamar blue assay; type: functional
Summary of the method: as §1

[7] = Cytotoxicity against human MRC5 cells after 72 hrs by Alamar blue assay; type: cell-based; settings: read-out: ED50
Leishmania major [8] = test: Antileishmanial activity against Leishmania major MHOM/SU/73/5-ASKH assessed as growth at 50 ug/ml by Alamar blue assay in presence of pyrimethamine; 5-(4-chlorophenyl)-6-ethylpyrimidine-2,4-diamine DHFR inhibitor; values are per cent of control
Leishmania mexicana [9] = test: Antileishmanial activity against Leishmania mexicana MHOM/BZ/84/BEL46 assessed as growth at 50 ug/ml by Alamar blue assay in presence of pyrimethamine; 5-(4-chlorophenyl)-6-ethylpyrimidine-2,4-diamine DHFR inhibitor; values are per cent of control
[10] = target: Bifunctional dihydrofolate reductase-thymidylate synthase (Leishmania major) (UniProt P07382); test: Inhibition of Leishmania major DHFR at 50 uM
Sequence of Bifunctional dihydrofolate reductase-thymidylate synthase (Leishmania major) (P07382 whole entry, looked up): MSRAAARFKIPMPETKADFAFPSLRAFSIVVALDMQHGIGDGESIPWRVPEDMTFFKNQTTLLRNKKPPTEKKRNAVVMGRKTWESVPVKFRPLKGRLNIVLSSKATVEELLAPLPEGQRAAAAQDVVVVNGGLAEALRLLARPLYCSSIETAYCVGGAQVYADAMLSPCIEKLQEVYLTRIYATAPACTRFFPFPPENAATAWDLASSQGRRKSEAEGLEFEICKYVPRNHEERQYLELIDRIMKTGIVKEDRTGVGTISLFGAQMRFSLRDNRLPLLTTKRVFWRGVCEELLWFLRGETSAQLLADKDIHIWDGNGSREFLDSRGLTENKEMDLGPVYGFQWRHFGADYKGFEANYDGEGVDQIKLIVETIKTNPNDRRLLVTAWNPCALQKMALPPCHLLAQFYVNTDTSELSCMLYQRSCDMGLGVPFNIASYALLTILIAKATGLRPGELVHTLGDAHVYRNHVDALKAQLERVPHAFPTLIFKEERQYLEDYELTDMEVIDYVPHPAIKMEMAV
Summary of the method: (§2)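 NADPH oxidation followed at 340 nm. Compounds in DMSO, screened at a single concentration between 25 μM and 1 mM. Measurements run in triplicate.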

[11] = target: T2, Dihydrofolate reductase (Homo sapiens) (UniProt P00374); test: Inhibition of human DHFR at 50 uM
T2 sequence (whole entry): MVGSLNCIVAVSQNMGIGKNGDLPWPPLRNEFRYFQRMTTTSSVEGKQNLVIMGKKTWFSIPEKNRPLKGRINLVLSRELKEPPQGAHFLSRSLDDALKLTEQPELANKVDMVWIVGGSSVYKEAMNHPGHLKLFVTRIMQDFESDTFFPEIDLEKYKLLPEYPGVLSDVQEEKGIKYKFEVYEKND
Summary of the method: as §2

[12] = target: T2, Dihydrofolate reductase (Homo sapiens); test: Inhibition of human DHFR at 1 mM
Summary of the method: as §2

[13] = target: T2, Dihydrofolate reductase (Homo sapiens); test: Inhibition of human DHFR at 100 uM
Summary of the method: as §2

SMILES | inhibition [1] | solubility [2] | logD [3] | inhibition [4] | other results
COc1ccc(N2CCCC2=O)cc1 | inactive | – | – | – | –
Cn1cc(C(=O)O)c2ccccc21 | inactive | – | – | – | –
Nc1nnc(-c2cccc(NS(=O)(=O)c3ccc([N+](=O)[O-])cc3)c2)s1 | – | 19 µM (≈ 7.17 µg/mL) | 2.43 | inactive | –
O=c1[nH]c2c(Cl)cccc2s1 | inactive | – | – | – | –
Nc1nnc(-c2ccccc2)s1 | – | 2000 µM (≈ 354 µg/mL) | 2.03 | inactive | –
CCc1nc(N)nc(N)c1-c1ccc(Cl)cc1 [PYRIMETHAMINE] | – | – | – | – | growth, % of control at 50 µg/mL (Leishmania mexicana [5]): 102%; growth, % of control at 50 µg/mL (Leishmania major [6]): 68%; CC50 at 72 h [7]: 16.2 mg/L (≈ 65.3 µM)
CCOc1ccc(-c2nnc(N)s2)cc1 | – | 440 µM (≈ 97.4 µg/mL) | 2.73 | inactive | –
Cc1ccc(C=O)cc1F | inactive | – | – | – | –
CN1CCOc2cc(C=O)ccc21 | inactive | – | – | – | –
Nc1cc(O)c2ccccc2n1 | inactive | – | – | – | –
C=CCc1cc(OC)c(O)cc1C=O | inactive | – | – | – | –
C#CCn1cc(C(=O)O)c(=O)c2cc(F)c(Cl)cc21 | inactive | – | – | – | –
Cc1ccc(C(=O)Nc2nnc(-c3ccc(C)c(C)c3)s2)cc1C | – | – | – | inactive | –
O=C(CN1C(=O)c2ccccc2C1=O)Nc1nnc(CN2C(=O)c3ccccc3C2=O)s1 | – | – | – | inactive | inhibition [10]: inactive; inhibition [11]: inactive
CCC(C)c1nnc(N)s1 (stereo not given) | – | 22000 µM (≈ 3460 µg/mL) | 1.25 | inactive | –
c1ccc2cnncc2c1 | inactive | – | – | – | –
Cc1ccc(C(=N)N)cc1 | inactive | – | – | – | –
Cc1ccc(-c2nnc(N)s2)cc1C | – | 420 µM (≈ 86.2 µg/mL) | 2.95 | inactive | –
N#C/C=C(/N)N1CCCC1 | inactive | – | – | – | –
CN(C)C1=C2C=CC=C2C(=O)C1 | inactive | – | – | – | –
O=C(O)CCNC(=O)c1ccc([N+](=O)[O-])cc1 | inactive | – | – | – | –
Nc1cc(F)ccc1O | inactive | – | – | – | –

SMILES | inhibition [1] | solubility [2] | logD [3] | inhibition [4] | other results
O=C(CO)c1ccc(Cl)cc1 | inactive | – | – | – | –
Nc1cccc2c1C(=O)c1ccccc1-2 | inactive | – | – | – | –
O=Cc1ccc2c(c1)CCO2 | inactive | – | – | – | –
Nc1nnc(-c2cccc(NS(=O)(=O)c3cccc([N+](=O)[O-])c3)c2)s1 | – | 24 µM (≈ 9.06 µg/mL) | 2.36 | inactive | –
Nc1nnc(-c2ccc3nn[nH]c3c2)s1 | – | 2500 µM (≈ 546 µg/mL) | 0.38 | – | CC50 at 72 h [7]: 51.5 mg/L (≈ 236 µM)
Cc1cccc(-c2nnn[nH]2)c1 | inactive | – | – | – | –
CCn1nc(C)cc1N | inactive | – | – | – | –
CCOc1ccc(CO)cc1 | inactive | – | – | – | –
Nc1nncs1 | – | – | – | – | inhibition [12]: inactive
Nc1nnc(CCc2ccccc2)s1 | – | 1300 µM (≈ 267 µg/mL) | 2.03 | inactive | –
Cc1nnsc1SC(C)C | inactive | – | – | – | –
O=C(c1ccc(O)cc1)c1ccc(F)cc1 | – | – | – | – | inhibition [10]: inactive; inhibition [11]: inactive
Fc1cccc(-n2ccnc2)c1 | inactive | – | – | – | –
NCCc1ccc(N)cc1 | inactive | – | – | – | –
Nc1ccc(F)c(N)c1 | inactive | – | – | – | –
NC(=O)C1=C2CCCc3cccc(c32)C1=O | inactive | – | – | – | –
Nc1ccnc2ccccc12 | inactive | – | – | – | –
Cn1ncc2cc(N)ccc21 | – | – | – | – | inhibition [10]: inactive; inhibition [13]: inactive
Nc1nnc([C@@H](O)c2ccccc2)s1 | – | 3700 µM (≈ 767 µg/mL) | 1 | inactive | –
COc1ccc2c(c1)c(C=O)cn2C | inactive | – | – | – | –
NCCc1ccc(-c2nnc(N)s2)cc1 | – | 210000 µM (≈ 46300 µg/mL) | -0.69 | inactive | –
NNc1cccc(F)n1 | inactive | – | – | – | –

More lines, main results first:

inhibition [1] | solubility [2] | logD [3] | inhibition [4] | SMILES | other results
inactive | – | – | – | CC(=O)n1cc(C=O)c2ccccc21 | –
– | 87000 µM (≈ 18600 µg/mL) | -1.74 | inactive | Nc1nnc(CC2NC(=O)NC2=O)s1 (stereo not given) | –
– | 1200 µM (≈ 287 µg/mL) | 1.11 | inactive | Nc1nnc(CCC(=O)c2cccs2)s1 | growth, % of control at 50 µg/mL (Leishmania mexicana [5]): 96.9%; growth, % of control at 50 µg/mL (Leishmania major [6]): 85.1%; CC50 at 72 h [7]: 34.4 mg/L (≈ 144 µM); growth, % of control at 50 µg/mL (Leishmania major [8]): 17.5%; growth, % of control at 50 µg/mL (Leishmania mexicana [9]): 27.3%
– | 780 µM (≈ 193 µg/mL) | 1.76 | inactive | Nc1nnc(CCCC(=O)c2ccccc2)s1 | –
inactive | – | – | – | O=Cc1ccc(O)cc1F | –
inactive | – | – | – | Cc1cc(=O)n(C)c2ccccc12 | –
inactive | – | – | – | OCc1ccc2[nH]ccc2c1 | –
– | 210 µM (≈ 56.2 µg/mL) | 2.2 | inactive | Nc1nnc(CCC(=O)c2ccc(Cl)cc2)s1 | inhibition [10]: inactive; inhibition [11]: inactive
– | 400 µM (≈ 82.1 µg/mL) | 2.95 | inactive | Cc1cc(C)cc(-c2nnc(N)s2)c1 | –
inactive | – | – | – | O=C1Cc2ccc(F)cc2N1 | –
– | 13000 µM (≈ 2320 µg/mL) | 0.77 | inactive | Nc1nnc(-c2ccncc2)s1 | –
inactive | – | – | – | CN(C)c1ccc(C=O)cc1C#N | –
– | 42000 µM (≈ 6870 µg/mL) | 0.44 | – | Nc1nnc(CCCl)s1 | –
inactive | – | – | – | O=C1CCCN1c1ccccc1 | –
– | 530 µM (≈ 118 µg/mL) | 1.94 | inactive | Nc1nnc(-c2cccc([N+](=O)[O-])c2)s1 | –
– | – | – | inactive | O=C(Nc1nnc(-c2ccncc2)s1)c1ccncc1 | –
inactive | – | – | – | Nc1ccc(Cl)cc1C=O | –

inhibition [1] | solubility [2] | logD [3] | inhibition [4] | SMILES | other results
inactive | – | – | – | O=C(O)c1ccc2cc[nH]c2c1 | –
inactive | – | – | – | Cc1cccc2cc[nH]c12 | –
– | 390 µM (≈ 78.9 µg/mL) | 1.68 | inactive | N#Cc1ccc(-c2nnc(N)s2)cc1 | –
– | 1300 µM (≈ 338 µg/mL) | 0.22 | inactive | Nc1nnc(CN2C(=O)c3ccccc3C2=O)s1 | –
inactive | – | – | – | COc1ccc(C(C)=O)cc1CCl | –
inactive | – | – | – | Clc1cccc(-n2ccnc2)c1 | –
inactive | – | – | – | Nc1ccc(F)c(F)c1N | –
inactive | – | – | – | CC(=O)c1cccc(O)c1 | –
inactive | – | – | – | C/C(=N\N)c1ccc(C)cc1 | –
– | 240 µM (≈ 61.4 µg/mL) | 2.44 | inactive | Nc1nnc(CCOc2ccc(Cl)cc2)s1 | –
inactive | – | – | – | Nc1cc(-c2ccccc2)n[nH]1 | –
– | – | – | inactive | Nc1nnc(-c2ccc3[nH]nnc3c2)s1 | inhibition [10]: inactive; inhibition [11]: inactive; growth, % of control at 50 µg/mL (Leishmania mexicana [5]): 112%; growth, % of control at 50 µg/mL (Leishmania major [6]): 83.5%; growth, % of control at 50 µg/mL (Leishmania major [8]): 40.9%; growth, % of control at 50 µg/mL (Leishmania mexicana [9]): 18.2%
– | 13000 µM (≈ 2170 µg/mL) | 0.82 | inactive | Nc1nnc(-c2ccco2)s1 | –
– | 730 µM (≈ 179 µg/mL) | 1.4 | inactive | Nc1nnc(-c2cc(=O)c3ccccc3o2)s1 | inhibition [11]: inactive; growth, % of control at 50 µg/mL (Leishmania mexicana [5]): 132%; growth, % of control at 50 µg/mL (Leishmania major [6]): 76%; CC50 at 72 h [7]: 43 mg/L (≈ 175 µM); growth, % of control at 50 µg/mL (Leishmania major [8]): 14.6%; growth, % of control at 50 µg/mL (Leishmania mexicana [9]): 35.1%
inactive | – | – | – | CC(=O)c1ccc(C#N)s1 | –
– | 210000 µM (≈ 24200 µg/mL) | -0.16 | inactive | Cc1nnc(N)s1 | –
inactive | – | – | – | Nc1nc(-c2ccc(Cl)cc2)cs1 | –
